According to publication PMC7325368 (Journal of Clinical Oncology, 2020):
Where “and” joins values, the source holds several entries; their conditions need not be identical. Equal entries are not always repeated. Where two headings read alike, the source gives them in different places.

Tests used:
[1] = system: B-RAF–mutated melanoma; conditions: patients with B-RAF–mutated melanoma ref 12, 33; cited from earlier work
[2] = system: VEGFR2; conditions: inhibition of VEGFR2 ref 15; cited from earlier work
[3] = Plasma pharmacokinetics in patients; assay type: in vivo; conditions: human
Procedure, shortened: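 Oral test compound given as a single dose on cycle 1, day 1, then a 2-day treatment-free period for single-dose PK sampling, then once daily on days 4–24 and continuously in 21-day cycles. Doses were 10–60 mg. Plasma was sampled at prespecified time points on cycle 1, day 1 and cycle 2, day 1. Accumulation ratios for Cmax, AUC0-9 and AUC0-24 were taken as cycle 2/cycle 1.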

[4] = system: K-RAS/N-RAS–mutated solid tumors; assay: Antitumor activity; assay type: in vivo, human
[5] = system: B-RAF–mutated solid tumors; assay: Antitumor activity; assay type: in vivo, human
[6] = system: EGFR, DDR1, DDR2, EPHA3, FLT3, VEGFR2, ABL1, RET, EPHGA7, EPHB2, MNK2, and ZAK; conditions: EPHGA7, EPHB2, MNK2, ZAK ref 15; cited from earlier work
[7] = system: B-RAF– or K-RAS/N-RAS–mutated solid tumors; assay type: in vivo, human
Procedure, shortened: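 Oral test compound once daily: escalation cohorts at 5–60 mg; expansion at 30 mg/d in 21-day cycles in patients with B-RAF or K-RAS/N-RAS mutations. Treatment continued until unacceptable toxicity or withdrawal, with treatment beyond progression allowed if clinically beneficial. Response and stable disease scored per RECIST v1.1, investigator-assessed in expansion. Time-to-event end points summarized by Kaplan-Meier estimators.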

[8] = system: tumor FDG uptake in patients with solid tumors; assay: FDG-PET-CT scans; assay type: in vivo, human
Procedure, shortened: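 Exploratory FDG uptake measured by FDG-PET-CT at screening and again on cycle 2, day 1 (± 3 days) in patients receiving the oral test compound once daily in 21-day cycles. Each patient's on-treatment uptake category was compared with the baseline scan.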

[9] = system: patients with advanced/metastatic solid tumors; assay: Safety and tolerability; assay type: in vivo, human
[10] = K-RAS^mut/N-RAS^mut patients (n = 66), both phases
[11] = B-RAF^mut patients (n = 53), both phases
[12] = cycle 2, day 1, 34 patients (7 missing postbaseline results)
[13] = cycle 2, day 1 vs baseline, 1 patient
[14] = Dose Expansion (n = 96), 30 mg/d

CCCS(=O)(=O)Nc1ccc(F)c(C(=O)c2c[nH]c3ncc(-c4ccc(Cl)cc4)cc23)c1F [vemurafenib]
ORR [1]: 48%

CC(C)(C)c1nc(-c2cccc(NS(=O)(=O)c3c(F)cccc3F)c2F)c(-c2ccnc(N)n2)s1 [dabrafenib]
DCR [1]: 91% | ORR [1]: 50%

O=C1CCc2c(Oc3ccc4c(c3)[C@@H]3[C@H](O4)[C@H]3c3nc4ccc(C(F)(F)F)cc4[nH]3)ccnc2N1 [lifirafenib]
IC50 [2]: 108 nM | half-life ([3]; oral): 900 to 3540 min | Tmax ([3]; po): 3 h | Patients with confirmed PR ([4]; K-RAS codon 12–mutated NSCLC, 30 mg/d): 1 n | Patients with duration of treatment > 1 year ([4]; K-RAS mutations): 5 n | Patients with confirmed responses ([4]; K-RAS mutations, entire study): 2 patients | Responses ([4]; K-RAS/N-RAS–mutated colorectal cancer (n = 20)): No responses | Best overall response (confirmed): CR [4, 10]: 0 No. (%) | Best overall response (confirmed): NE/missing [4, 10]: 15 (22.7) No. (%) | Best overall response (confirmed): PD [4, 10]: 16 (24.2) No. (%) | Best overall response (confirmed): PR [4, 10]: 2 (3.0) No. (%) | Best overall response (confirmed): SD [4, 10]: 33 (50.0) No. (%) | Disease control rate (CR + PR + SD) [4, 10]: 35 (53.0) No. (%) | Objective response rate (CR + PR) [4, 10]: 2 (3.0) No. (%) | Patients with SD ([4]; K-RAS– or N-RAS–mutated CRC): Twelve | Patients with SD ([4]; K-RAS–mutated NSCLC (codon 12 mutated and K-RAS G13D, n = 1 each)): 2 patients | Patients with SD ([4]; K-RAS–mutated endometrial cancer (codon 12 mutated, n = 4; codon 2 mutated, n = 1)): 5 patients | Patients with confirmed PR ([4]; K-RAS–mutated endometrial cancer, 20 mg/d): 1 n | ORR ([4]; patients with K-RAS mutations, entire study): 3.4% | Patients with SD ([4]; patients with K-RAS mutations, entire study, 32 patients): 54.2% | Patients with duration of treatment > 1 year ([5]; B-RAF mutations): 10 n | DCR ([5]; B-RAF^V600–mutated thyroid cancer (3 patients)): 100% | ORR ([5]; B-RAF^V600–mutated thyroid cancer, one of 3 patients confirmed PR): 33.3% | Best overall response (confirmed): CR [5, 11]: 1 (1.9) No. (%) | Best overall response (confirmed): NE/missing [5, 11]: 9 (17.0) No. (%) | Best overall response (confirmed): PD [5, 11]: 8 (15.1) No. (%) | Best overall response (confirmed): SD [5, 11]: 27 (50.9%) No. (%) and 27 (50.9) No. (%) | Disease control rate (CR + PR + SD) [5, 11]: 36 (67.9) No. (%) | Objective response rate (CR + PR) [5, 11]: 9 (17.0) No. (%) | Patients with confirmed PR ([5]; B-RAF–mutated thyroid cancer/PTC): 2 n | Patients with confirmed PR ([5]; human, in vivo): 1 n | IC50s relative to that for B-RAF^V600E [6]: ≤ 10 fold | Patients with confirmed clinical responses ([7]; dose escalation, n = 3, all had FDG-PET-CT responses): 8.6% | Median DoR ([7]; dose escalation, 95% CI, 6.8 to 31.7 months): 31.7 months | Median DoR ([7]; dose expansion, 95% CI, 1.9 months to not reached): 11.1 months | Median duration of SD ([7]; dose expansion, 95% CI, 3.5 to 4.9 months): 4.1 months | Patients with high FDG uptake [8, 12]: 15 patients | Patients with low FDG uptake [8, 12]: 1 patient | Patients with moderate FDG uptake [8, 12]: 10 patients | Patients with no FDG uptake [8, 12]: 1 patient | Patients who changed from high to low FDG uptake [8, 13]: 2.9% | Patients who changed from low to no FDG uptake [8, 13]: 2.9% | Patients who changed from high to moderate FDG uptake ([8]; cycle 2, day 1 vs baseline, 7 patients): 20.6% | Patients with partial metabolic reduction per EORTC criteria ([8]; dose escalation): 11 patients | Patients with complete metabolic reduction ([8]; dose escalation, B-RAF mutation, 40 mg/d): 1 patient | Patients with partial/complete metabolic reductions by FDG-PET-CT scan ([8]; dose escalation, of 34 patients): 12 patients | Patients with partial/complete metabolic reduction who received ≥ 30 mg/d ([8]; of 12 patients with metabolic reductions): 11 patients | Patients with dose interruptions/reductions as a result of drug toxicity ([9]; 40 mg/d, typically between days 13 and 28 of cycle 1): 70% | TEAE Abdominal pain, upper, Any Grade ([9]; Dose Escalation (n = 35)): 4 (11.4) No. (%) | TEAE Abdominal pain, upper, Grade ≥ 3 ([9]; Dose Escalation (n = 35)): 0 (0.0) No. (%) | TEAE Gastroesophageal reflux disease, Any Grade ([9]; Dose Escalation (n = 35)): 6 (17.1) No. (%) | TEAE Gastroesophageal reflux disease, Grade ≥ 3 ([9]; Dose Escalation (n = 35)): 0 (0.0) No. (%) | TEAE Musculoskeletal chest pain, Any Grade ([9]; Dose Escalation (n = 35)): 6 (17.1) No. (%) | TEAE Musculoskeletal chest pain, Grade ≥ 3 ([9]; Dose Escalation (n = 35)): 0 (0.0) No. (%) | TEAE Palmoplantar erythrodysesthesia syndrome, Any Grade ([9]; Dose Escalation (n = 35)): 11 (31.4) No. (%) | TEAE Palmoplantar erythrodysesthesia syndrome, Grade ≥ 3 ([9]; Dose Escalation (n = 35)): 2 (5.7) No. (%) | TEAE Upper respiratory tract infection, Any Grade ([9]; Dose Escalation (n = 35)): 6 (17.1) No. (%) | TEAE Upper respiratory tract infection, Grade ≥ 3 ([9]; Dose Escalation (n = 35)): 0 (0.0) No. (%) | TEAE Urinary tract infection, Any Grade ([9]; Dose Escalation (n = 35)): 4 (11.4) No. (%) | TEAE Urinary tract infection, Grade ≥ 3 ([9]; Dose Escalation (n = 35)): 0 (0.0) No. (%) | TEAE γ-Glutamyl transferase increase, Any Grade ([9]; Dose Escalation (n = 35)): 6 (17.1) No. (%) | TEAE γ-Glutamyl transferase increase, Grade ≥ 3 ([9]; Dose Escalation (n = 35)): 4 (11.4) No. (%) | TEAE Abdominal pain, upper, Any Grade [9, 14]: 8 (8.3) No. (%) | TEAE Abdominal pain, upper, Grade ≥ 3 [9, 14]: 2 (2.1) No. (%) | TEAE Gastroesophageal reflux disease, Any Grade [9, 14]: 4 (4.2) No. (%) | TEAE Gastroesophageal reflux disease, Grade ≥ 3 [9, 14]: 0 (0.0) No. (%) | TEAE Musculoskeletal chest pain, Any Grade [9, 14]: 7 (7.3) No. (%) | TEAE Musculoskeletal chest pain, Grade ≥ 3 [9, 14]: 0 (0.0) No. (%) | TEAE Palmoplantar erythrodysesthesia syndrome, Any Grade [9, 14]: 20 (20.8) No. (%) | TEAE Palmoplantar erythrodysesthesia syndrome, Grade ≥ 3 [9, 14]: 1 (1.0) No. (%) | TEAE Upper respiratory tract infection, Any Grade [9, 14]: 5 (5.2) No. (%) | TEAE Upper respiratory tract infection, Grade ≥ 3 [9, 14]: 0 (0.0) No. (%) | TEAE Urinary tract infection, Any Grade [9, 14]: 10 (10.4) No. (%) | TEAE Urinary tract infection, Grade ≥ 3 [9, 14]: 1 (1.0) No. (%) | TEAE γ-Glutamyl transferase increase, Any Grade [9, 14]: 4 (4.2) No. (%) | TEAE γ-Glutamyl transferase increase, Grade ≥ 3 [9, 14]: 4 (4.2) No. (%) | Time to occurrence of dose-limiting thrombocytopenia ([9]; after initial dosing, dose escalation): 2-3 weeks | Patients who experienced reversible DLTs ([9]; among patients eligible for DLT assessment (n = 31), dose escalation): 6 patients | DLT: grade 3 increased ALT ([9]; dose escalation): 1 n | DLT: grade 4 thrombocytopenia ([9]; dose escalation): 5 n | Grade ≥ 3 treatment-related TEAE fatigue ([9]; dose escalation): 11.4% | Grade ≥ 3 treatment-related TEAE hypertension ([9]; dose escalation): 11.4% | Grade ≥ 3 treatment-related TEAE thrombocytopenia ([9]; dose escalation): 14.3% | Patients with TEAEs that led to discontinuation ([9]; dose escalation (n = 35), five patients): 14.3% | Patients with grade ≥ 3 TEAEs (including DLTs) ([9]; dose escalation, 26 patients): 74.3% | Share of patients reporting grade ≥ 3 TEAEs ([9]; dose escalation, 40, 50, and 60 mg/d cohorts): 61.5% | Share of patients reporting grade ≥ 3 TEAEs ([9]; dose escalation, lower-dose cohorts): 38.5% | Dose-limiting thrombocytopenia that occurred at 40 and 60 mg/d ([9]; dose escalation, n = 2 each (eighty percent)): 4 of 5 | Maximum tolerated dose (MTD) ([9]; dose escalation, once-daily oral dosing): 40 mg/day | Grade ≥ 3 treatment-related AE fatigue ([9]; dose expansion): 7.3% | Grade ≥ 3 treatment-related AE hypertension ([9]; dose expansion): 8.3% | Patients with TEAEs that led to discontinuation ([9]; dose expansion (n = 96), 19 patients): 19.8% | Patients with serious TEAEs ([9]; dose expansion (n = 96), 56 patients): 58.3% | Patients with grade ≥ 3 TEAEs ([9]; dose expansion (n = 96), 68 patients): 70.8% | Patients with AEs that led to a dose adjustment ([9]; dose expansion, fifty patients): 52% | Patients with TEAEs that led to death (considered unrelated to treatment) ([9]; dose expansion, four patients, 6 TEAEs): 4.2% | Cutaneous SCC or keratoacanthoma ([9]; during the entire study): not reported | DLTs that occurred at doses ≥ 40 mg/d ([9]; of 6 patients with DLTs, dose escalation): 5 patients | Time to platelet count recovery ([9]; platelet transfusion or prednisolone and withholding of lifirafenib): 6 to 20 days
